The source of these data is PubChem BioAssay.

The structures appear in SMILES notation. A number with no mark means an inactive call. Results filed as inconclusive are left out. The source made the active and inactive calls.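 How the source made its calls, unless noted: active means inhibition over a set limit, the all-compound mean plus 3 SD, in both replicate runs; inconclusive means over that limit in just one replicate run; inactive means at or under that limit in both runs.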

The nature of test [1]: OD615 S. cerevisiae growth inhibition, permissive medium, pilot counter-assay, permissive growth control for S. cerevisiae lifespan shortening project (AID 705;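 active means growth inhibition above 25% in both replicates, a cutoff set 3 SD above the mean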). To be noted: OD615, 24 h, at 10 µM, active compounds read high. Put shortly:
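Test system: Saccharomyces cerevisiae strain carrying genetically modified DeaD replicative-lifespan system; buffer or medium: SC raffinose/galactose permissive medium; dosing: one dose 10 µM, DMSO 0.25% final; times: 24 h exposure, 30 °C; measured by: OD at 615 nm; read-out basis: growth inhibition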

A short description of test [2]: Restrictive medium S. cerevisiae growth inhibition, OD615, pilot screen of yeast lifespan reduction project, restrictive growth control (AID 706;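 active means growth inhibition above a set limit, 3 SD over mean compound inhibition, in both replicates, cut at about 43% in these data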;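 further: modified DeaD lifespan yeast strain shifted to restrictive glucose medium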). To be noted: OD615, 48 h, at 10 µM, active compounds read high. Summed up: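 material = engineered S. cerevisiae DeaD strain | buffer or medium = glucose-based CSMM-D restrictive medium | dosing = one concentration, 10 µM final, 0.25% DMSO | schedule = 4 h pre-growth plus 48 h compound exposure, 30 °C | detection = OD615 absorbance reading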

The nature of test [3]: viability gain of MRP-1-high H69AR cells under doxorubicin, pilot screen, MRP-1 activator project, CellTiter-Glo, duplicate (AID 807;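 active means viability increase at or above a cutoff of the median across tested compounds plus 3 SD, cut at about 8.5% in these data, passing the limit was not always enough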;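 further: compound pretreatment 18-22 h then 72 h combined with doxorubicin; 0% = doxorubicin alone and 100% = vehicle without doxorubicin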). Particulars: H69AR viability with doxorubicin, CellTiter-Glo luminescence; at 10 µM; active compounds read high.
Test [4] is described as follows: growth suppression of beta-catenin knockout HCT116, pilot screen, human colon tumor cells (AID 823;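 active means cell viability at or below a set limit in both duplicate runs, the limit being the all-compound median minus 4 SD, cut at about 23% in these data, passing the limit was not always enough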;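 further: 0% = wells killed by 20 µM Hyamine and 100% = untreated DMSO cell wells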). Particulars: CellTiter-Glo, 60 h, at 10 µM, active compounds read low.
Test [5] in a line: growth suppression of PTEN-deleted HCT116, pilot screen, cell-based, HCT116 clonal line, CellTiter-Glo (AID 824;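 active means viability at or below 27.92% in each of two runs, the all-compound median minus 4 SD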;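 further: 0% = 20 µM Hyamine control and 100% = vehicle cell control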). Particulars: 60 h, at 10 µM, active compounds read low. (In general: ATP-based viability assays read luminescence as a measure of living cells.)
Test [6] can be described thus: inhibitors of the yeast RAM network, pilot screen, dse1pr::URA3 reporter, 5-FOA selection (AID 869).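 Further: 0% = DMSO wells with no growth and 100% = 10 µM 1-NA-PP1 with full growth; RAM network block rescues cells from 5-FOA so hits raise OD615 growth.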 To be noted: S. cerevisiae dse1pr::URA3 5-FOA growth, OD615, 2 d; at 10 µM; active compounds read high; strain carries analog-sensitive mutant Cbk1 kinase.

The term viability denotes a read-out of living cells in per cent, often relative to untreated cells. The inhibition is the drop in the measured response relative to a control, in per cent. Take `O=C(c1cc(C2CC2)on1)N1CCN(c2ccc(F)cc2)CC1`: the results for the growth inhibition in test [1] and in test [2] were -18.2% and -26.9%, respectively. The viability increase in test [3] is -1.75%. The viability in test [4] was 96.8%; in test [5], 92.4%. Moreover, the inhibition in test [6] is 1.9%.
Regarding `Cn1cccc1Cc1nnc(SCC(=O)Nc2ccc3c(c2)OCCO3)n1CCc1ccccc1`, the growth inhibition is 6.56% in test [1] and 22.1% in test [2]. For the same compound, the viability increase in test [3] is -1.87%. Moreover, the viability is 90.2% in test [4] and 81% in test [5]. In addition, the inhibition in test [6] was 2.25%.
With `COc1cccc(NC(=O)c2ccc(S(=O)(=O)N3CCCCC3)cc2)c1`, the values for the growth inhibition in test [1] and in test [2] were 4.79% and 5.21%, respectively. In test [3], the viability increase is -1.52%. Besides, the viability in test [4] was 95.6%; in test [5], 85.7%. Further, the inhibition in test [6] is 1.28%.
Turning to `COc1ccc(-c2cc(CCCC(=O)NCc3ccccn3)no2)cc1`, the growth inhibition in test [1] is -5.78%; in test [2], 8.54%. Also, the viability increase in test [3] is -1.34%. In addition, the viability was 98.8% in test [4] and 97.8% in test [5]. The inhibition in test [6] was 1.08%.
For `COc1ccccc1-n1c(CNC(=O)c2ccccc2)nnc1SCC(=O)Nc1nnc(C)s1`, the growth inhibition in test [1] is 3.6%; in test [2], 0.83%. Besides, the viability increase in test [3] was -0.83%. For the same compound, the viability in test [4] was 103%; in test [5], 102%. In test [6], the inhibition is 1.05%.
As for `COC(=O)C1=C(N)N(c2ccc(F)cc2)C2=C(C(=O)CCC2)C1c1ccc2c(c1)OCO2` (configuration not stated), the growth inhibition is -6.41% in test [1] and -5.16% in test [2]. In test [3], the viability increase is -0.72%. The viability in test [4] was 84.9%; in test [5] it was 86%. In test [6], the inhibition is 3.19%.
In the case of `COC(=O)c1c(NC(=O)C2CC2)sc2c1CCCC2`, the growth inhibition in test [1] was 4.15%; in test [2], 17%. In addition, the viability increase in test [3] was -4.82%. The viability was 95.1% in test [4] and 81.7% in test [5]. Further, the inhibition in test [6] was 1.37%.
Turning to `O=C(CCS(=O)(=O)c1cccc2nonc12)N1CCN(c2ccc(F)cc2)CC1`, the values for the growth inhibition in test [1] and in test [2] were -6.7% and -0.575%, respectively. Further, in test [3], the viability increase was 0.64%. The viability in test [4] was 96.3%; in test [5] it was 96.2%. Besides, in test [6], the inhibition is 1.71%.
In the case of `O=C1CCCN1CCCNc1ncnc2c1cnn2-c1ccc(Cl)cc1`, the growth inhibition in test [1] was 0.48%; in test [2] it was 1.48%. In test [3], the viability increase is -0.95%. Besides, the results for the viability in test [4] and in test [5] were 85% and 77%, respectively. In test [6], the inhibition is 1.3%.
As for `c1ccc(CNc2ncnc3nc[nH]c23)nc1`, the growth inhibition in test [1] was -12.5%; in test [2], -1.55%. Further, the viability increase in test [3] is -1.52%. Besides, the viability is 102% in test [4] and 96.3% in test [5]. Also, in test [6], the inhibition is 1.71%.
For `NC/C(=N\O)c1ccc(Cl)cc1Cl`, the results for the growth inhibition in test [1] and in test [2] were -6.44% and -12.5%, respectively. The viability increase in test [3] is 2.52%. The viability in test [4] is 97.7%; in test [5], 94.1%. The inhibition in test [6] was 1.2%.
In the case of `COc1ccc(OC)c2c1sc(=NC(=O)c1ccco1)n2C`, the values for the growth inhibition in test [1] and in test [2] were -3.52% and 4.96%, respectively. Also, the viability increase in test [3] was -5.98%. Further, the viability in test [4] is 71.2%; in test [5] it was 67.7%. In addition, in test [6], the inhibition was 2.21%.
For the compound `COc1ccc(-c2n[nH]c(C)c2-c2cnn(-c3ccccc3)c2)c(O)c1`, the growth inhibition is 5.3% in test [1] and 0.745% in test [2]. Besides, in test [3], the viability increase is -2.75%. Further, the viability in test [4] is 85.2%; in test [5], 92.2%. Further, the inhibition in test [6] was -0.205%.
Consider `COC(=O)c1ccc(C)c(NC(=O)CN(c2cc(OC)ccc2OC)S(C)(=O)=O)c1`, for which the growth inhibition in test [1] was -8.06%; in test [2] it was -3.94%. In test [3], the viability increase is -3.03%. The figures for the viability in test [4] and in test [5] were 75.5% and 68.6%, respectively. For the same compound, the inhibition in test [6] is 0.035%.
In the case of `CCOc1ccc(CN2CCNC(=O)C2CC(=O)OC)cc1` (configuration not stated), the growth inhibition in test [1] is 0.415%; in test [2] it was -7.59%. The viability increase in test [3] is -0.51%. The figures for the viability in test [4] and in test [5] were 98.7% and 102%, respectively. The inhibition in test [6] was 1.59%.
Consider `N#CCCn1cc(C(CC(=O)c2ccc(Br)cc2)C(=O)O)c2ccccc21` (configuration not stated), for which the growth inhibition is 3.64% in test [1] and 4.21% in test [2]. The viability increase in test [3] is -3.05%. Further, the viability in test [4] is 91.7%; in test [5], 96.4%. The inhibition in test [6] was 1.56%.
In the case of `Cc1noc(/C=C/N(C)C)c1S(=O)(=O)N1CCCC(C(=O)NCc2cccs2)C1` (configuration not stated), the figures for the growth inhibition in test [1] and in test [2] were 2% and -3.34%, respectively. Besides, in test [3], the viability increase was 10.6% (active). The viability is 93.2% in test [4] and 88.5% in test [5]. Moreover, in test [6], the inhibition is 0.21%.
